13 compounds from ChEMBL document CHEMBL1641573, “3-[(Imidazolidin-2-yl)imino]indazole ligands with selectivity for the α(2)-adrenoceptor compared to the imidazoline I(1) receptor” (Bioorg Med Chem, 2011) can be followed below.

Assay [1] concerns the target T1, Alpha-2A adrenergic receptor (Homo sapiens, UniProt P08913).
T1 sequence (P08913 whole entry): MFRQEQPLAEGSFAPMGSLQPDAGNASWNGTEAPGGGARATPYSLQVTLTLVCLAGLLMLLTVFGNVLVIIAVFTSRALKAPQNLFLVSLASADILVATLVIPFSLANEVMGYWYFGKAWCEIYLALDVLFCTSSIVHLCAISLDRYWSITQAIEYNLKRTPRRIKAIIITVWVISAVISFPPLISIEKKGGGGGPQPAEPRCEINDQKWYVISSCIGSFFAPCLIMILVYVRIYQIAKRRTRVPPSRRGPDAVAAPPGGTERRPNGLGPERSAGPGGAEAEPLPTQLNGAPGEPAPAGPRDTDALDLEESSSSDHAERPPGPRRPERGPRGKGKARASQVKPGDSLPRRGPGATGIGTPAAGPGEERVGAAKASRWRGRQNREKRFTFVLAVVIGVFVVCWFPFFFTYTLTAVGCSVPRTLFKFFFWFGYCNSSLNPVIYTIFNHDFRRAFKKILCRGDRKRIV
Kind of assay: Agonist activity at human recombinant alpha2A adrenergic receptor expressed in CHO cells assessed as induction of [35S]GTPgammaS binding after 60 mins by scintillation counting. It is filed as functional, cell-based. Summed up:
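Membranes from CHO-K1 cells expressing human α2A-adrenoceptor, in Tris buffer pH 7.4 with 10 µM GDP, 5 mM MgCl2 and 150 mM NaCl; 5 µg protein preincubated with agonist 30 min at 37 °C, then 0.1 nM [35S]GTPγS for 60 min at 37 °C. Filtration and scintillation counting, duplicates, at least three repeats.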
On the technique in general: Binding of GTPγS marks nucleotide exchange on a G protein.

The target in assay [2] is T2, Alpha-2A adrenergic receptor (Homo sapiens) (UniProt P08913).
T2 sequence (whole entry): T1 sequence (P08913 whole entry)
Kind of assay: Agonist activity at human recombinant alpha2A adrenergic receptor expressed in CHO cells assessed as induction of [35S]GTPgammaS binding after 60 mins by scintillation counting relative to noradrenaline. It is filed as functional, cell-based. The gist of the method:
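Membranes from CHO-K1 cells expressing human α2A-adrenoceptor, in Tris buffer pH 7.4 with 10 µM GDP, 5 mM MgCl2 and 150 mM NaCl; 5 µg protein preincubated with agonist 30 min at 37 °C, then 0.1 nM [35S]GTPγS for 60 min at 37 °C. Filtration and scintillation counting, duplicates, at least three repeats. Curve fit gave EC50 and intrinsic activity as % of noradrenaline.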

The target in assay [3] is T3, Adrenergic receptor alpha-1 (Rattus norvegicus, UniProt P15823+P23944+P43140).
T3 sequence (P15823 whole entry): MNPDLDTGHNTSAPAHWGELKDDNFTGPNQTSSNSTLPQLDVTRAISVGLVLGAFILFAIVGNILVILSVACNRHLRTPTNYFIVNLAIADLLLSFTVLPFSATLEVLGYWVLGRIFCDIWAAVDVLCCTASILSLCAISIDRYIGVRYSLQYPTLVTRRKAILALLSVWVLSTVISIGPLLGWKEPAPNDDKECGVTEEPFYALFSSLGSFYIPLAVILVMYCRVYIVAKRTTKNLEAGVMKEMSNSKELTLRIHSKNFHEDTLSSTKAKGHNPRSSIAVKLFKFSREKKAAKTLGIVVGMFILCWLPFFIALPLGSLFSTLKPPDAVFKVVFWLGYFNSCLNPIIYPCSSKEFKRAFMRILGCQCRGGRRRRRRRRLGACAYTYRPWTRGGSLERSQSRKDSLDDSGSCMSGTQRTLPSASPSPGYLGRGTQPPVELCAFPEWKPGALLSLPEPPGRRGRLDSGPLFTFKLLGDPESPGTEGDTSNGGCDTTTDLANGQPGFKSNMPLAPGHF
T3 sequence (P23944 whole entry): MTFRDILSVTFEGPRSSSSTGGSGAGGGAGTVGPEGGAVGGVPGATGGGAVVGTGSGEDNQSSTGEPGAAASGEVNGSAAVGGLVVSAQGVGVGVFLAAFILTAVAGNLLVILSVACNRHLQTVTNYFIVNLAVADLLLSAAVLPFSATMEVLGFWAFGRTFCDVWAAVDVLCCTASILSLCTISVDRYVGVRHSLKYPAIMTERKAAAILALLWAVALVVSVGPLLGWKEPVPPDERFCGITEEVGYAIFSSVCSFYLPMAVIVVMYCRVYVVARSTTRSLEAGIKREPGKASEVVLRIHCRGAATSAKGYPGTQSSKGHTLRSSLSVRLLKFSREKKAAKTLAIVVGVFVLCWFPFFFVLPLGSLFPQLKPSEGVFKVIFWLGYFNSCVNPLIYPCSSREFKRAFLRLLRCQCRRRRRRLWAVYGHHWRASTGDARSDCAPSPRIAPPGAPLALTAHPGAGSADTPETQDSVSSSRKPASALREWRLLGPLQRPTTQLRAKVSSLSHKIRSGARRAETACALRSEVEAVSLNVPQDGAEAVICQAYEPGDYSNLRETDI
T3 sequence (P43140 whole entry): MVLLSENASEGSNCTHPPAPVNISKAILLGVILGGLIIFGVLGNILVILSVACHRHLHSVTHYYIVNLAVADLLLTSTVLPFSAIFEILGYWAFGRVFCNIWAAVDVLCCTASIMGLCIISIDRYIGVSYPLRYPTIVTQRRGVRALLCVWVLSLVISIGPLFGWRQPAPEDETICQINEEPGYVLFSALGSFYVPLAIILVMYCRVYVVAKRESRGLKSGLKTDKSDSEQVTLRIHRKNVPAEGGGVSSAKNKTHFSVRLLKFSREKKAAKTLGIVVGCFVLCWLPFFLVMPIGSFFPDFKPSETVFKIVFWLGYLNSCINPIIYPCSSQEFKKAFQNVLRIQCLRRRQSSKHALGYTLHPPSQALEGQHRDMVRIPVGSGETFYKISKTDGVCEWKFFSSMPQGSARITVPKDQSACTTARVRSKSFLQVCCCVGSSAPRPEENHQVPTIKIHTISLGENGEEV
Kind of assay: Displacement of [3H]prazosin from alpha1 adrenergic receptor in Sprague-Dawley rat brain membrane after 45 mins by liquid scintillation counting. The format is cell membranes. Summed up: (§1)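 Crude P2 brain membranes from male Sprague–Dawley rats (0.2–0.3 mg protein) incubated with 11 concentrations (0.01 nM–100 µM) and 1 nM of [3H]2BFI (I2), [3H]prazosin (α1) or [3H]RX821002 (α2), at room temperature in triplicate. Non-specific binding: BU224, phenylephrine or rauwolscine. Filtration, scintillation counting, Ki by Cheng–Prusoff from 3–4 experiments.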
(In general: Loss of bound radioactivity is the signal in a displacement assay; it reports binding, not function.)

The species entered for another assay is Rattus norvegicus. The experiment in a line: Selectivity ratio of IC50 for imidazoline I1 receptor in Sprague-Dawley rat kidney membrane to Ki for alpha2 adrenergic receptor in Sprague-Dawley rat brain membrane. The format is cell membranes.
In a further assay the target is Nischarin (Rattus norvegicus, UniProt Q4G017). Kind of assay: Displacement of [3H]clonidine from imidazoline I1 receptor in Sprague-Dawley rat kidney membrane after 45 mins by liquid scintillation counting. The format is cell membranes. Summed up:
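Specific binding defined by 10 µM rilmenidine. 11 test concentrations, 50 mM Tris-HCl pH 7.4, room temperature 45 min. Filtration through PEI-soaked glass-fibre filters, scintillation counting, IC50 by curve fitting.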

The target of assay [4] is T4, Adrenergic receptor alpha-2 (Rattus norvegicus, UniProt P22086+P19328+P22909).
T4 sequence (P22086 whole entry): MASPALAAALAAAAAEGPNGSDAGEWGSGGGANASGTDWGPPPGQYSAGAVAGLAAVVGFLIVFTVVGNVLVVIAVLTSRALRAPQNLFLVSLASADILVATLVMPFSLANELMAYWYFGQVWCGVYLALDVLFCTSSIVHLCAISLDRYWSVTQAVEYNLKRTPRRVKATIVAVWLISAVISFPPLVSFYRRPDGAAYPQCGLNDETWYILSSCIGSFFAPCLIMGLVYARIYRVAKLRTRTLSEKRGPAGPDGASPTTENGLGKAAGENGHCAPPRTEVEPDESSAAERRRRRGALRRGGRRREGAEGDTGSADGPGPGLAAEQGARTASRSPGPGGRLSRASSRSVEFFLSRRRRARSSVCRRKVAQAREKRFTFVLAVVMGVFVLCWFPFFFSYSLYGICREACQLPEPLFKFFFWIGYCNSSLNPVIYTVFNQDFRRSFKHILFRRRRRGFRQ
T4 sequence (P19328 whole entry): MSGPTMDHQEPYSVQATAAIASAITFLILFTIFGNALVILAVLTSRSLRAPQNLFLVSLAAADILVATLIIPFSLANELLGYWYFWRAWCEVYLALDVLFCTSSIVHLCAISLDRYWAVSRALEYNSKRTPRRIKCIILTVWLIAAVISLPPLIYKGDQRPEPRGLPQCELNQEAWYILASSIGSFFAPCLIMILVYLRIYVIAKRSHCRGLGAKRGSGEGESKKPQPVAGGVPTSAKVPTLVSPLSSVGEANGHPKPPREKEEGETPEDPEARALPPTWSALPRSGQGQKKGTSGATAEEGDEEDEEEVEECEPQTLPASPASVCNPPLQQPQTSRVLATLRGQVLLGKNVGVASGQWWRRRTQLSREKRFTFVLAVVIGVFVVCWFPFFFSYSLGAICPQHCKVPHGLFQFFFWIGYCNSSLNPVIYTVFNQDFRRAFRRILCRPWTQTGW
T4 sequence (P22909 whole entry): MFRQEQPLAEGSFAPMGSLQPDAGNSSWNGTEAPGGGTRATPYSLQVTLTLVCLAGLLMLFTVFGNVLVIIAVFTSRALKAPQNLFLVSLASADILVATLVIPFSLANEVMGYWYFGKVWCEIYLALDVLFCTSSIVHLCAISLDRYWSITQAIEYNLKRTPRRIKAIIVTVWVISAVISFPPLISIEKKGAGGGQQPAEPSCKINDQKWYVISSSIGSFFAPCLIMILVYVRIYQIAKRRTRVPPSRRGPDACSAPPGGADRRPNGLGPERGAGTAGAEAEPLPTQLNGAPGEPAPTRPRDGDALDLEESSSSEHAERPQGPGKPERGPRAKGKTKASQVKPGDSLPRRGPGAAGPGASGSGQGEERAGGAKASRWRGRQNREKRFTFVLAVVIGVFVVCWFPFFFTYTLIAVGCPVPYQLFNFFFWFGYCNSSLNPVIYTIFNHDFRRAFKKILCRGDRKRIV
The experiment in a line: Displacement of [3H]RX821002 from alpha2 adrenergic receptor in Sprague-Dawley rat brain membrane after 45 mins by liquid scintillation counting. The format is cell membranes. Summed up: as §1

Chain of Nischarin (Q4G017 whole entry): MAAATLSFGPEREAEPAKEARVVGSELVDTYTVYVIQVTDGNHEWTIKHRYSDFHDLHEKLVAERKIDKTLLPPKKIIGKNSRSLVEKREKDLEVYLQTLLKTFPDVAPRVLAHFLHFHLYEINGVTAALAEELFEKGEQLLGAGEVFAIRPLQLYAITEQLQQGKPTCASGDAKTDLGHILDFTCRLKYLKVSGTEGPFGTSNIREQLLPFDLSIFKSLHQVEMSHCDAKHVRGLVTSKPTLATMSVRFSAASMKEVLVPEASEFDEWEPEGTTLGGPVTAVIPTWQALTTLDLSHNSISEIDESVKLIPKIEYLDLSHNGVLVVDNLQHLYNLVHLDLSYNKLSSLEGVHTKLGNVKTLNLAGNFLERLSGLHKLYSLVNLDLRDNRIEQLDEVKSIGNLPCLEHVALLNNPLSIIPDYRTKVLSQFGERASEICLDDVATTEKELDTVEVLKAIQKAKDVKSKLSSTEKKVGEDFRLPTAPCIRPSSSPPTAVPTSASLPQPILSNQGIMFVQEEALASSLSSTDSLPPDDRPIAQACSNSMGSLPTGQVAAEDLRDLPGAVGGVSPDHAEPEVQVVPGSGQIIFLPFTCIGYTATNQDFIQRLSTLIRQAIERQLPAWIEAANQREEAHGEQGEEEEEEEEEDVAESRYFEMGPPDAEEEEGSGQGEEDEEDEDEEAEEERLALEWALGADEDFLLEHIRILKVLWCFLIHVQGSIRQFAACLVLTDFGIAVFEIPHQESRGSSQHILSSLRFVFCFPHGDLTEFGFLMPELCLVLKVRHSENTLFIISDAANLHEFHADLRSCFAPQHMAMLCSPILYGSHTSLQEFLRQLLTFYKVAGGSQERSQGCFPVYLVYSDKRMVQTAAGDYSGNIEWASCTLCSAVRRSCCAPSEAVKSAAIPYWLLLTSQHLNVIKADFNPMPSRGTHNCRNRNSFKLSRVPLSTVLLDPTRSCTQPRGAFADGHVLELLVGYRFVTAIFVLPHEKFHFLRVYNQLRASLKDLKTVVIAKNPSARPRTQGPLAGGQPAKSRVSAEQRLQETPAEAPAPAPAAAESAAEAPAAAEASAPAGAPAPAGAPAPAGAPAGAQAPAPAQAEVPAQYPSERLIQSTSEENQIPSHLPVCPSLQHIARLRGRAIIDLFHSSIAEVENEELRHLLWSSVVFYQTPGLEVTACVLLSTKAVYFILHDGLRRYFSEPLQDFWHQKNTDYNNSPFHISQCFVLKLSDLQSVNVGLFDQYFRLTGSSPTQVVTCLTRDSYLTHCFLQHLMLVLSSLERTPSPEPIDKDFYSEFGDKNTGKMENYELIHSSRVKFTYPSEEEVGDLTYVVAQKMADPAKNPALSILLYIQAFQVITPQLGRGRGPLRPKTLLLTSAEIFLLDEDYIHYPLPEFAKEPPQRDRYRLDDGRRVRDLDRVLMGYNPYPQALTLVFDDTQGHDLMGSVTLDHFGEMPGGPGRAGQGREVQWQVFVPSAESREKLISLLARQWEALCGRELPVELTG

For `c1ccc2c(c1)cnn2N=C1NCCN1` [MARSANIDINE], the concentration giving a half-maximal response (EC50) in assay [1] was 160 nM. Moreover, the Intrinsic activity in assay [2] worked out at 18%.
On the same counts, the results for `Cc1cccc2cnn(N=C3NCCN3)c12` are 37 nM and 32%.
As to `Cl.Clc1ccc2c(N=C3NCCN3)n[nH]c2c1`, the Ki is 386 nM in assay [3] and 502 nM in assay [4]. In addition, the Ratio in the assay listed under Rattus norvegicus is 4. On Nischarin, this compound showed an IC50 of 2010 nM.
As to `Cc1ccc2[nH]nc(N=C3NCCN3)c2c1.Cl`, the Ki is reported as 29000 nM in assay [3] and 11400 nM in assay [4]. For the same compound, the Ratio in the assay listed under Rattus norvegicus was found to be 2. This compound displayed an IC50 on Nischarin of 21200 nM.
For `Cl.Clc1ccc2[nH]nc(N=C3NCCN3)c2c1`, the figures for the inhibitory constant (Ki) in assay [3] and in assay [4] were 121 nM and 10600 nM, respectively. The Ratio in the assay filed under Rattus norvegicus is more than 9.4. For the same compound, the IC50 at Nischarin is more than 100000 nM.
In the case of `Clc1cccc2c1cnn2N=C1NCCN1`, the EC50 in assay [1] stood at 180 nM. In addition, the Intrinsic activity in assay [2] was found to be 62%.
With `Cc1cccc([C@H](C)c2c[nH]cn2)c1C`, the Intrinsic activity in assay [2] was 60%.
`Clc1cccc2cnn(N=C3NCCN3)c12`: the EC50 in assay [1] is 15 nM. Further, the Intrinsic activity in assay [2] was 48%.
As for `Cc1ccc2c(N=C3NCCN3)n[nH]c2c1.Cl`, the Ki is listed as 508 nM in assay [3] and 176 nM in assay [4]. In the assay listed under Rattus norvegicus, the Ratio amounted to 94.3. The IC50 on Nischarin was determined as 16600 nM.
With `Cl.c1ccc2c(N=C3NCCN3)n[nH]c2c1`, in assay [1], the EC50 was found to be 82 nM. Further, the Ratio in the assay listed under Rattus norvegicus amounted to 82. Besides, on Nischarin, the IC50 is 3220 nM. The Intrinsic activity in assay [2] is 55%. This compound also yielded a Ki in assay [4] of 39.4 nM.
In the case of `Brc1cccc2[nH]nc(N=C3NCCN3)c12.Cl`, the Ki in assay [3] came out at 984 nM; in assay [4], 6420 nM. Also, the Ratio in the assay listed under Rattus norvegicus was found to be 1. Also, on Nischarin, the IC50 came to 7560 nM.
On the same counts, the results for `COc1cccc2[nH]nc(N=C3NCCN3)c12.Cl` are 196 nM, 748 nM, 34 and 25600 nM.
For `COc1ccc2[nH]nc(N=C3NCCN3)c2c1.Cl` the same measures were 244 nM, 1460 nM, more than 68 and more than 100000 nM.

What is called EC50 is the concentration at which the effect is half-maximal. In general, Ki refers to a dissociation constant, usually derived from enzyme kinetics or from competition with a known ligand. A lower Ki goes with tighter binding. The term IC50 denotes the concentration that gives 50% inhibition. A low value points to greater potency in that assay.
